Source: ChEMBL document CHEMBL3046416, “Differential susceptibility to glyphosate among the Conyza weed species in Spain” (J Agric Food Chem, 2010)

Assays:
Erigeron canadensis [1] = experiment: Drug absorption in Conyza canadensis (horseweed) assessed as translocation in rest of plant at […] measured after 96 hr by liquid scintillation spectrometry; assay type: ADME, organism-based; conditions: in vivo
Procedure, shortened: (§1)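 Glyphosate-susceptible plants were grown in pots in a growth chamber (28/18 °C, 16 h photoperiod). They were treated with commercial glyphosate spiked with [14C]glyphosate (0.417 kBq μL-1; 1 g ai L-1, i.e. 200 g ai ha-1 in 200 L). Plants were harvested 96 h after treatment. Unabsorbed label was rinsed from the treated leaf with water-acetone (1:1). Plants were split into treated leaf, rest of shoot and root, and the rinsate was counted by liquid scintillation.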

Conyza sumatrensis [2] = experiment: Drug absorption in Conyza sumatrensis (tall fleabane) assessed as translocation in rest of plant at […] measured after 96 hr by liquid scintillation spectrometry; assay type: ADME, organism-based; conditions: in vivo; procedure, shortened: as §1
Leaf [3] = experiment: Drug absorption in Conyza canadensis (horseweed) assessed as translocation in treated leaf at […] measured after 96 hr by liquid scintillation spectrometry; assay type: ADME; conditions: erigeron canadensis, other; procedure, shortened: as §1
Leaf [4] = experiment: Drug absorption in Conyza bonariensis (hairy fleabane) assessed as translocation in treated leaf at […] measured after 96 hr by liquid scintillation spectrometry; assay type: ADME; conditions: other; procedure, shortened: as §1
Leaf [5] = experiment: Drug absorption in Conyza sumatrensis (tall fleabane) assessed as translocation in treated leaf at […] measured after 96 hr by liquid scintillation spectrometry; assay type: ADME; conditions: topical_or_ocular; procedure, shortened: as §1
[6] = Ratio of ED50 for hairy fleabane Conyza canadensis to ED50 for tall fleabane Conyza sumatrensis; assay type: functional
[7] = Ratio of ED50 for hairy fleabane Conyza bonariensis to ED50 for tall fleabane Conyza sumatrensis; assay type: functional
Conyza bonariensis [8] = experiment: Herbicidal activity against Conyza bonariensis (hairy fleabane) at bolting stage (BBHC32) assessed as growth inhibition measured after 21 days; assay type: functional
Procedure, shortened: (§2)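 Glyphosate-susceptible plants were grown in a growth chamber (28/18 °C day/night, 16 h photoperiod, 80% RH). Commercial glyphosate was sprayed from 50 cm in a laboratory spray chamber at rosette (BBCH 14-15), or, for C. bonariensis only, also at bolting (BBCH 32) or flowering (BBCH 55). Shoot fresh weight was taken 21 d later as % of untreated. Five replications of three plants each. ED50 came from a log-logistic regression of pooled data.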

Conyza bonariensis [9] = experiment: Herbicidal activity against Conyza bonariensis (hairy fleabane) at flowering stage (BBHC55) assessed as growth inhibition measured after 21 days; assay type: functional; procedure, shortened: as §2
Erigeron canadensis [10] = experiment: Herbicidal activity against Conyza canadensis (horseweed) at rosette stage (BBHC14 to 15) assessed as growth inhibition measured after 21 days; assay type: functional; procedure, shortened: as §2
Conyza bonariensis [11] = experiment: Herbicidal activity against Conyza bonariensis (hairy fleabane) at rosette stage (BBHC14 to 15) assessed as growth inhibition measured after 21 days; assay type: functional; procedure, shortened: as §2
Conyza sumatrensis [12] = experiment: Herbicidal activity against Conyza sumatrensis ( tall fleabane) at rosette stage (BBHC14 to 15) assessed as growth inhibition measured after 21 days; assay type: functional; procedure, shortened: as §2
Root [13] = experiment: Drug absorption in Conyza canadensis (horseweed) assessed as translocation in root at […] measured after 96 hr by liquid scintillation spectrometry; assay type: ADME; conditions: erigeron canadensis; procedure, shortened: as §1
Root [14] = experiment: Drug absorption in Conyza bonariensis (hairy fleabane) assessed as translocation in root at […] measured after 96 hr by liquid scintillation spectrometry; assay type: ADME; procedure, shortened: as §1
Root [15] = experiment: Drug absorption in Conyza sumatrensis (tall fleabane) assessed as translocation in root at […] measured after 96 hr by liquid scintillation spectrometry; assay type: ADME; procedure, shortened: as §1
Conyza bonariensis [16] = experiment: Drug absorption in Conyza bonariensis (hairy fleabane) assessed as translocation in rest of plant at […] measured after 96 hr by liquid scintillation spectrometry; assay type: ADME, organism-based; conditions: in vivo; procedure, shortened: as §1

O=C(O)CNCP(=O)(O)O [GLYPHOSATE]
Drug transport (Erigeron canadensis [1]): 4% | Drug transport (Conyza sumatrensis [2]): 5.9% | Drug transport (Leaf [3]): 93% | Drug transport (Leaf [4]): 85.2% | Drug transport (Leaf [5]): 82.4% | Ratio ED50 [6]: 12 | Ratio ED50 [7]: 5.4 | ED50 (Conyza bonariensis [8]): 86.6 gAi/ha | ED50 (Conyza bonariensis [9]): 117.5 gAi/ha | ED50 (Erigeron canadensis [10]): 34.9 gAi/ha | ED50 (Conyza bonariensis [11]): 15.7 gAi/ha | ED50 (Conyza sumatrensis [12]): 2.9 gAi/ha | Drug transport (Root [13]): 2.8% | Drug transport (Root [14]): 8.3% | Drug transport (Root [15]): 11.6% | Drug transport (Conyza bonariensis [16]): 6.4%
